Reference: ChEMBL document CHEMBL1137699, “Synthesis, antibacterial and anticonvulsant evaluations of some cyclic enaminones” (Eur J Med Chem, 2009)
Converted amounts (≈) assume the structure as drawn. The source made the active and inactive calls. The calls are words filed in the database; no cut-off is given here.

Columns and labels:
Mus musculus [1] = assay: Anticonvulsant activity against subcutaneous pentylenetetrazole-induced seizures in mouse at 300 mg/kg, ip; format: functional, organism-based; set-up: dose 300 mg/kg
Mus musculus [2] = assay: Anticonvulsant activity against maximal electroshock-induced seizures in mouse at 300 mg/kg, ip; format: functional, organism-based; set-up: dose 300 mg/kg
Mus musculus [3] = assay: Anticonvulsant activity against maximal electroshock-induced seizures in mouse at >100 to 300 mg/kg, ip; format: functional, organism-based; set-up: dose 300 mg/kg
Mus musculus [4] = assay: Anticonvulsant activity against maximal electroshock-induced seizures in mouse at <=100 mg/kg, ip; format: functional, organism-based
Staphylococcus [5] = assay: Antibacterial activity against methicillin-sensitive coagulase-negative Staphylococcus clinical isolate after 18 hrs by NCCLS M7-A4 method; format: functional
In short: (§1)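 Test compounds dissolved in 80% DMSO in water. Clinical isolates came from a MRSA reference laboratory culture collection. Final inoculum 10^7 CFU/ml, incubated 35 °C for 18 h. MIC taken as the lowest concentration completely inhibiting growth. Reference strains S. aureus ATCC 25923, S. epidermidis ATCC 12228 and E. faecalis ATCC 29212 served as test controls.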

Escherichia coli = assay: Antibacterial activity against Escherichia coli ATCC 25922 after 18 hrs by NCCLS M7-A4 method; format: functional, organism-based
In short: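 Reference E. coli strain tested by NCCLS/CLSI agar dilution. Compounds were in 80% DMSO in water over a 0.12–16 dilution range, incubated at 35 °C for 18 h.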

Haemophilus influenzae [6] = assay: Antibacterial activity against Haemophilus influenzae ATCC 49247 after 18 hrs by NCCLS M7-A4 method; format: functional, organism-based
In short: (§2)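 Agar dilution on Mueller–Hinton agar with 5% sheep blood, per NCCLS/CLSI. Compounds were dissolved in 80% DMSO in water and tested over 0.12–16. Incubation was 35 °C for 18 h. MIC was read as the lowest concentration completely inhibiting growth. Line 4 used clinical isolates (n = 7 for H. influenzae).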

Enterococcus faecalis = assay: Antibacterial activity against Enterococcus faecalis ATCC 29212 after 18 hrs by NCCLS M7-A4 method; format: functional, organism-based
In short: (§3)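 Agar dilution on Mueller–Hinton agar, following NCCLS (now CLSI) guidance. Test compounds were dissolved in 80% DMSO in water and tested at 0.12 to 16. Plates were incubated at 35 °C for 18 h. The MIC was the lowest concentration giving complete growth inhibition.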

[7] = test system: Staphylococcus epidermidis; assay: Antibacterial activity against Staphylococcus epidermidis ATCC 12228 after 18 hrs by NCCLS M7-A4 method; format: functional, organism-based; in short: as §3
Staphylococcus aureus [8] = assay: Antibacterial activity against methicillin-susceptible Staphylococcus aureus clinical isolate after 18 hrs by NCCLS M7-A4 method; format: functional; in short: as §1
Streptococcus pneumoniae = assay: Antibacterial activity against Streptococcus pneumoniae clinical isolate after 18 hrs by NCCLS M7-A4 method; format: functional; in short: as §2
Haemophilus influenzae [9] = assay: Antibacterial activity against Haemophilus influenzae clinical isolate after 18 hrs by NCCLS M7-A4 method; format: functional; in short: as §2
Staphylococcus aureus [10] = assay: Antibacterial activity against Staphylococcus aureus ATCC 25923 after 18 hrs by NCCLS M7-A4 method; format: functional, organism-based; in short: as §3
Enterococcus [11] = assay: Antibacterial activity against vancomycin-sensitive Enterococcus clinical isolate after 18 hrs by NCCLS M7-A4 method; format: functional; in short: as §1
Mus musculus [12] = assay: Anticonvulsant activity against subcutaneous pentylenetetrazole-induced seizures in mouse at <=100 mg/kg, ip; format: functional, organism-based
Mus musculus [13] = assay: Anticonvulsant activity against subcutaneous pentylenetetrazole-induced seizures in mouse at >100 to 300 mg/kg, ip; format: functional, organism-based; set-up: dose 300 mg/kg
Staphylococcus [14] = assay: Antibacterial activity against methicillin-resistant coagulase-negative Staphylococcus clinical isolate after 18 hrs by NCCLS M7-A4 method; format: functional; in short: as §1
Staphylococcus aureus [15] = assay: Antibacterial activity against methicillin-resistant Staphylococcus aureus clinical isolate after 18 hrs by NCCLS M7-A4 method; format: functional; in short: as §1
Enterococcus [16] = assay: Antibacterial activity against vancomycin-resistant Enterococcus clinical isolate after 18 hrs by NCCLS M7-A4 method; format: functional; in short: as §1

`CCOC(=O)C1C(=O)C=C(N2CCOCC2)CC1c1ccccc1` (centres undefined) was tested, and the Activity (Mus musculus [1]) was “inactive” and the Activity (Mus musculus [2]) was “inactive”.

For `CCOC(=O)C1C(=O)C=C(Nc2ccc(Cl)cc2)CC1c1ccccc1` (centres undefined), the Activity (Mus musculus [3]) was “Active”.

In the case of `CCOC(=O)C1C(=O)C=C(N2CCCC2)CC1c1ccccc1` (centres undefined), the Activity (Mus musculus [3]) was “Active”.

With `CCOC(=O)C1C(=O)C=C(NCCc2ccccc2)CC1C` (centres undefined) the Activity (Mus musculus [4]) was “Active”.

`COC(=O)C1C(=O)C=C(N2CCCC2)CC1c1ccccc1` (centres undefined) was tested, and the Activity (Mus musculus [1]) was “inactive” and the Activity (Mus musculus [2]) was “inactive”.

In the case of `COC(=O)C1C(=O)C=C(NC[C@H]2CN(c3ccc(N4CCOCC4)c(F)c3)C(=O)O2)CC1c1ccccc1` (some centres undefined), the Activity (Mus musculus [1]) was “inactive”, the MIC (Staphylococcus [5]) was over 16 µg/mL and the Activity (Mus musculus [2]) was “inactive”. For the same molecule, the Activity (Escherichia coli) was “inactive”, the Activity (Haemophilus influenzae [6]) was “inactive” and the Activity (Enterococcus faecalis) was “inactive”. The Activity [7] was “inactive”, the MIC (Staphylococcus aureus [8]) was over 16 µg/mL and the MIC (Streptococcus pneumoniae) was over 16 µg/mL. The MIC (Haemophilus influenzae [9]) was over 16 µg/mL, the Activity (Staphylococcus aureus [10]) was “inactive” and the MIC (Enterococcus [11]) was over 16 µg/mL.

For `COC(=O)C1C(=O)C=C(NC[C@H]2CN(c3ccc(N4CCOCC4)c(F)c3)C(=O)O2)CC1C` (some centres undefined), the Activity (Mus musculus [1]) was “inactive”, the MIC (Staphylococcus [5]) was over 16 µg/mL and the Activity (Mus musculus [2]) was “inactive”. The Activity (Escherichia coli) was “inactive”, the Activity (Haemophilus influenzae [6]) was “inactive” and the Activity (Enterococcus faecalis) was “inactive”. For the same molecule, the Activity [7] was “inactive”, the MIC (Staphylococcus aureus [8]) was over 16 µg/mL and the MIC (Streptococcus pneumoniae) was over 16 µg/mL. The MIC (Haemophilus influenzae [9]) was over 16 µg/mL, the Activity (Staphylococcus aureus [10]) was “inactive” and the MIC (Enterococcus [11]) was over 16 µg/mL.

`COC(=O)C1C(=O)C=C(Nc2ccc(N3CCOCC3)c(F)c2)CC1C` (centres undefined) was tested, and the Activity (Mus musculus [1]) was “inactive” and the Activity (Mus musculus [2]) was “inactive”.

In the case of `CCOC(=O)C1C(=O)C=C(Nc2ccc(F)cc2)CC1c1ccccc1` (centres undefined), the Activity (Mus musculus [1]) was “inactive” and the Activity (Mus musculus [2]) was “inactive”.

In the case of `CCOC(=O)C1C(=O)C=C(Nc2ccc(O)cc2)CC1c1ccccc1` (centres undefined), the Activity (Mus musculus [1]) was “inactive” and the Activity (Mus musculus [2]) was “inactive”.

For `COC(=O)C1C(=O)C=C(Nc2ccc(F)cc2)CC1c1ccccc1` (centres undefined), the Activity (Mus musculus [1]) was “inactive” and the Activity (Mus musculus [2]) was “inactive”.

`CCOC(=O)C1C(=O)C=C(Nc2ccc(N3CCOCC3)c(F)c2)CC1C` (centres undefined) was tested, and the Activity (Mus musculus [1]) was “inactive”, the MIC (Staphylococcus [5]) was over 16 µg/mL and the Activity (Mus musculus [2]) was “inactive”. For the same molecule, the Activity (Escherichia coli) was “inactive”, the Activity (Haemophilus influenzae [6]) was “inactive” and the Activity (Enterococcus faecalis) was “inactive”. The Activity [7] was “inactive”, the MIC (Staphylococcus aureus [8]) was over 16 µg/mL and the MIC (Streptococcus pneumoniae) was over 16 µg/mL. The MIC (Haemophilus influenzae [9]) was over 16 µg/mL, the Activity (Staphylococcus aureus [10]) was “inactive” and the MIC (Enterococcus [11]) was over 16 µg/mL.

For `COC(=O)C1C(=O)C=C(Nc2ccc(N3CCN(C(=O)OC(C)(C)C)CC3)c(F)c2)CC1c1ccccc1` (centres undefined), the Activity (Mus musculus [1]) was “inactive” and the Activity (Mus musculus [2]) was “inactive”.

For `CCOC(=O)C1C(=O)C=C(Nc2ccc(F)cc2)CC1C` (centres undefined), the Activity (Mus musculus [4]) was “Active” and the Activity (Mus musculus [12]) was “Active”.

In the case of `CCN(CC)C1=CC(=O)C(C(=O)OC)C(c2ccccc2)C1` (centres undefined), the Activity (Mus musculus [1]) was “inactive” and the Activity (Mus musculus [2]) was “inactive”.

In the case of `CCOC(=O)C1C(=O)C=C(NCCCc2ccccc2)CC1c1ccccc1` (centres undefined), the Activity (Mus musculus [1]) was “inactive” and the Activity (Mus musculus [2]) was “inactive”.

With `CCOC(=O)C1C(=O)C=C(N(CC)CC)CC1c1ccccc1` (centres undefined) the Activity (Mus musculus [1]) was “inactive” and the Activity (Mus musculus [2]) was “inactive”.

With `CCOC(=O)C1C(=O)C=C(Nc2ccc(Cl)cn2)CC1c1ccccc1` (centres undefined) the Activity (Mus musculus [1]) was “inactive” and the Activity (Mus musculus [2]) was “inactive”.

With `COC(=O)C1C(=O)C=C(Nc2ccccc2)CC1c1ccccc1` (centres undefined) the Activity (Mus musculus [13]) was “Active”.

With `O=C1O[C@@H](Cn2ccnn2)CN1c1ccc(N2CCOCC2)c(F)c1` the MIC (Staphylococcus [5]) was 1 µg/mL (≈ 2.88 µM), the MIC (Staphylococcus [14]) was 0.5 µg/mL (≈ 1.44 µM) and the Activity (Escherichia coli) was “inactive”. For the same molecule, the Activity (Haemophilus influenzae [6]) was “inactive”, the Activity (Enterococcus faecalis) was “inactive” and the Activity [7] was “inactive”. The MIC (Staphylococcus aureus [8]) was 0.5 µg/mL (≈ 1.44 µM), the MIC (Staphylococcus aureus [15]) was 0.5 µg/mL (≈ 1.44 µM) and the MIC (Streptococcus pneumoniae) was 0.5 µg/mL (≈ 1.44 µM). For the same molecule, the MIC (Haemophilus influenzae [9]) was 32 µg/mL (≈ 92.1 µM), the Activity (Staphylococcus aureus [10]) was “inactive” and the MIC (Enterococcus [11]) was 0.5 µg/mL (≈ 1.44 µM). For the same molecule, the MIC (Enterococcus [16]) was 0.5 µg/mL (≈ 1.44 µM).

`COC(=O)C1C(=O)C=C(Nc2ccc(Cl)cn2)CC1c1ccccc1` (centres undefined) was tested, and the Activity (Mus musculus [1]) was “inactive” and the Activity (Mus musculus [2]) was “inactive”.
